Consider seven compounds from ChEMBL document CHEMBL4321862, “Application of Bivalent Bioisostere Concept on Design and Discovery of Potent Opioid Receptor Modulators” (J Med Chem, 2019).

Calls of active or inactive are those of the source.

Series [1] addresses Mu-type opioid receptor (Mus musculus) (UniProt P42866). Kind of series: (§1) Agonist activity at mouse mu opioid receptor expressed in CHO cells assessed as inhibition of forskolin-induced cAMP formation incubated for 8 min followed by forskolin stimulation by ELISA. In kind it is functional, cell-based. Put shortly: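 mMOR-CHO cells grown to confluency, pre-incubated 30 min at 37°C with 1 mM IBMX, 200 μM Ro 20-1724, bovine serum albumin and 20 mM HEPES (pH 7.2-7.5). Ligand then added with 10 μM forskolin for 8 min at 37°C. Media removed, cells rinsed with PBS, cAMP measured by ELISA. DMEM/F12 used as solvent throughout.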

For series [2], the target named is T1, Mu-type opioid receptor (Mus musculus, UniProt P42866). The description is as §1. Type of series: functional, cell-based.
Series [3] addresses T1, Mu-type opioid receptor. As to the kind of experiment: Displacement of [3H]-Naloxone from mouse mu opioid receptor expressed in CHO cells incubated for […] by competitive radioligand binding assay. Type of series: cell-based.
For series [4], the target named is Kappa-type opioid receptor (Mus musculus, UniProt P33534). As to the kind of experiment: Displacement of [3H]-[…] from mouse kappa opioid receptor expressed in CHO cells incubated for […] by competitive radioligand binding assay. Type of series: cell-based.
Series [5] has as its target Delta-type opioid receptor (Homo sapiens, UniProt P41143). Kind of series: Displacement of [3H]-[…] from human delta opioid receptor expressed in CHO cells incubated for […] by competitive radioligand binding assay. Type of series: cell-based.
A short description of series [6]: Selectivity index, ratio of Ki for mouse kappa opioid receptor expressed in CHO cells to Ki for mouse mu opioid receptor expressed in CHO cells.
A short description of series [7]: Selectivity index, ratio of Ki for human delta opioid receptor expressed in CHO cells to Ki for mouse mu opioid receptor expressed in CHO cells.
For series [8], the target named is T1, Mu-type opioid receptor. As to the kind of experiment: Agonist activity at recombinant mouse mu opioid receptor expressed in CHO cell membrane assessed as [35]-GTPgammaS binding incubated for […] by scintillation counting method.
Series [9] concerns Mus musculus. As to the kind of experiment: Inhibition of morphine-induced antinociceptive activity in Swiss Webster mouse assessed as decrease in latency to tail withdrawal at 10 mg/kg, sc administered 5 mins before morphine stimulation observed for 20 mins by warm water tail withdrawal assay. In kind it is functional, organism-based. Put shortly: (§2)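 Male Swiss Webster mice, n ≥ 5, baseline latency 2–4 s. Test compound given s.c. 5 min before morphine 10 mg/kg. Tail immersion at 56 ± 0.1 °C 20 min after morphine, 10 s cutoff, %MPE per mouse.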

Series [10] concerns Mus musculus. As to the kind of experiment: Inhibition of morphine-induced antinociceptive activity in subcutaneously dosed Swiss Webster mouse assessed as decrease in latency to tail withdrawal administered 5 mins before morphine stimulation observed for 20 mins by warm water tail withdrawal assay. In kind it is functional. Put shortly: as §2
Series [11] deals with T1, Mu-type opioid receptor. Kind of series: Antagonist activity at mouse mu opioid receptor expressed in CHO cells cotransfected with Galphaqi5 assessed as inhibition of DAMGO-induced increase in intracellular calcium concentration preincubated for 60 mins in Fluo4AM solution followed by compound addition and further incubated for 15 mins followed by DAMGO stimulation by Fluo4AM dye based assay. Type of series: functional, cell-based. Put shortly:
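Gαqi5-transfected mMOR-CHO cells loaded 60 min with Fluo-4 AM/probenecid. Triplicate per concentration, at least three repeats, mean ± SEM. Naltrexone as control. IC50 by non-linear regression.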

The subject of series [12] is Mus musculus. As to the kind of experiment: Inhibition of opioid-withdrawal symptom in morphine-pelleted Swiss Webster mouse assessed as reduction in wet dog shakes at 1 mg/kg, sc observed after 20 mins. In kind it is functional, organism-based. Put shortly:
(§3)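 Male Swiss Webster mice, n = 5, implanted with 75 mg morphine pellet at base of neck. After 72 h, 30 min habituation in observation chamber, then test compound s.c. Wet-dog shakes, escape jumps and paw tremors counted over 20 min.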

Series [13] has as its system Mus musculus. As to the kind of experiment: Inhibition of opioid-withdrawal symptom in morphine-pelleted Swiss Webster mouse assessed as reduction in escape jumps at 1 mg/kg, sc observed after 20 mins. In kind it is functional, organism-based. Put shortly:
as §3

For series [14], the system named is Mus musculus. As to the kind of experiment: Inhibition of opioid-withdrawal symptom in morphine-pelleted Swiss Webster mouse assessed as reduction in paw tremors at 1 mg/kg, sc observed after 20 mins. In kind it is functional, organism-based. Put shortly: as §3
The test system of series [15] is Mus musculus. Kind of series: Inhibition of opioid-withdrawal symptom in morphine-pelleted Swiss Webster mouse assessed as reduction in wet dog shakes at 8 mg/kg, sc observed after 20 mins. In kind it is functional, organism-based. Put shortly: as §3
For series [16], the system named is Mus musculus. Kind of series: Inhibition of opioid-withdrawal symptom in morphine-pelleted Swiss Webster mouse assessed as reduction in escape jumps at 8 mg/kg, sc observed after 20 mins. Type of series: functional, organism-based. Put shortly: as §3
The subject of series [17] is Mus musculus. As to the kind of experiment: Inhibition of opioid-withdrawal symptom in morphine-pelleted Swiss Webster mouse assessed as reduction in paw tremors at 8 mg/kg, sc observed after 20 mins. Type of series: functional, organism-based. Put shortly:
as §3

Series [18] concerns the target Mu-type opioid receptor (Mus musculus) (UniProt P42866). As to the kind of experiment: Agonist activity at recombinant mouse mu opioid receptor expressed in CHO cell membrane assessed as [35]-GTPgammaS binding incubated for […] by scintillation counting method relative to DAMGO.
Series [19] shares this target. As to the kind of experiment: Agonist activity at mouse mu opioid receptor expressed in CHO cells cotransfected with Galphaqi5 assessed as intracellular calcium level preincubated for 60 mins in Fluo4AM solution followed by compound addition by Fluo4AM dye based assay. Type of series: functional, cell-based.
Series [20] is described as follows: Toxicity in placebo-pelleted Swiss Webster mouse assessed as wet dog shakes at 20 mg/kg, sc observed after 20 mins. In kind it is organism-based. As to conditions: in vivo. Put shortly: (§4)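 Male Swiss Webster mice, n = 5, placebo-pelleted. Tested 72 h after implantation, following 30 min chamber habituation. Compound given s.c.; wet-dog shakes, escape jumps and paw tremors counted over 20 min.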

Series [21] is described as follows: Toxicity in placebo-pelleted Swiss Webster mouse assessed as escape jumps at 20 mg/kg, sc observed after 20 mins. In kind it is organism-based. As to conditions: in vivo. Put shortly: as §4
Series [22] is described as follows: Toxicity in placebo-pelleted Swiss Webster mouse assessed as paw tremors at 20 mg/kg, sc observed after 20 mins. In kind it is organism-based. The following applies: in vivo. Put shortly: as §4
Series [23] deals with Mus musculus. As to the kind of experiment: Inhibition of opioid-withdrawal symptom in morphine-pelleted Swiss Webster mouse assessed as reduction in wet dog shakes at 50 mg/kg, sc observed after 20 mins. Type of series: functional, organism-based. Put shortly: as §3
For series [24], the system named is Mus musculus. Kind of series: Inhibition of opioid-withdrawal symptom in morphine-pelleted Swiss Webster mouse assessed as reduction in escape jumps at 50 mg/kg, sc observed after 20 mins. In kind it is functional, organism-based. Put shortly: as §3
Series [25] concerns Mus musculus. Kind of series: Inhibition of opioid-withdrawal symptom in morphine-pelleted Swiss Webster mouse assessed as reduction in paw tremors at 50 mg/kg, sc observed after 20 mins. In kind it is functional, organism-based. Put shortly:
as §3

Series [26] concerns the target Delta-type opioid receptor (Mus musculus, UniProt P32300). As to the kind of experiment: Displacement of [3H]-diprenorphine from mouse delta opioid receptor expressed in CHO cells incubated for […] by competitive radioligand binding assay. In kind it is cell-based.
The test system of series [27] is Mus musculus. Kind of series: Antinociceptive activity in Swiss Webster mouse assessed as increase in latency to tail withdrawal at 10 mg/kg, sc observed for 20 mins by warm water tail withdrawal assay. In kind it is functional, organism-based. Put shortly:
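Male Swiss Webster mice, 25–30 g, n = 5 per group, baseline tail latency 2–4 s accepted. Compound given s.c. in saline or water. Tail immersed in 56 ± 0.1 °C water 20 min post-dose, 10 s cutoff. %MPE = [(test − control)/(10 − control)] × 100. Saline and morphine as controls.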

In the case of `C[C@@H](NC(=O)[C@@H](N)Cc1ccc(O)cc1)C(=O)NCC(=O)N(C)[C@@H](Cc1ccccc1)C(=O)NCCO`, the Emax in series [1] came out at 82.4%.

Take `Cl.O=C(N[C@H]1CC[C@@]2(O)[C@H]3Cc4ccc(O)c5c4[C@@]2(CCN3CC2CC2)[C@H]1O5)c1cccc2ccsc12`: the concentration giving a half-maximal response (EC50) result on Mu-type opioid receptor [2] (cho) is “Not Active”; on Mu-type opioid receptor [8], 6.21 nM. The Ki on Mu-type opioid receptor [3] worked out at 0.31 nM; in series [4] it was 2.65 nM; in series [5] it was 8.35 nM. The entries for the “Ratio Ki” value in [6] and in series [7] were 8.5 and 26.9, respectively. Also, the inhibition result in the series on Mus musculus [9], with Mus musculus [12], in the series on Mus musculus [13], with Mus musculus [14], with Mus musculus [15] and in the series with Mus musculus [16] was “Active” throughout. The inhibition entry with Mus musculus [17] was “Active”. For the same compound, the AD50 in the series with Mus musculus [10] is 0.29 mg/kg. The IC50 at Mu-type opioid receptor [11] was found to be 566 nM.

Take `Cl.O=C(N[C@@H]1CC[C@@]2(O)[C@H]3Cc4ccc(O)c5c4[C@@]2(CCN3CC2CC2)[C@H]1O5)c1cccc2ccoc12`: the affinity in [4] corresponds to a Ki of 0.81 nM. Moreover, the maximal effect (Emax) in series [18] was 27.3%; in [1] it was 35.7%. The inhibition result in the series on Mus musculus [9], in the series on Mus musculus [12], in the series with Mus musculus [13], with Mus musculus [14], in the series on Mus musculus [23] and in the series on Mus musculus [24] was “Active” each time. Further, the inhibition result in the series on Mus musculus [25] is “Active”. The AD50 with Mus musculus [10] was 0.18 mg/kg. Moreover, the outcome in [19] was inactive. For the same compound, the Activity entry in series [20], in series [21] and in series [22] was “Non-Toxic” in each case.

With `Cl.O=C(N[C@H]1CC[C@@]2(O)[C@H]3Cc4ccc(O)c5c4[C@@]2(CCN3CC2CC2)[C@H]1O5)c1cccc2occc12`, the results for the EC50 on Mu-type opioid receptor [2] (read-out: EC50) and on Mu-type opioid receptor [8] were 80 nM and 0.77 nM, respectively. Further, the values for the Ki (at Mu-type opioid receptor [3]; in series [4]; in series [5]) were 0.26 nM, 4.98 nM and 16.9 nM, respectively. In addition, the “Ratio Ki” value was 19.2 in [6] and 65 in [7]. Also, the maximum response (Emax) worked out at 10% in series [18] and 18.9% in [1]. In addition, the inhibition result in the series on Mus musculus [9], in the series on Mus musculus [12], in the series on Mus musculus [13] and in the series with Mus musculus [14] was “Active” each time. Also, in the series with Mus musculus [10], the AD50 was determined as 0.29 mg/kg. Moreover, the result in series [19] was inactive. Further, the IC50 on Mu-type opioid receptor [11] came to 50.7 nM.

The compound `Cl.O=C(N[C@H]1CC[C@@]2(O)[C@H]3Cc4ccc(O)c5c4[C@@]2(CCN3CC2CC2)[C@H]1O5)c1cccc2cc[nH]c12` showed a Ki in series [26] of 13.7 nM. For the same compound, the Emax in series [18] was found to be 19.1%. In addition, the AD50 in the series on Mus musculus [10] is 2.07 mg/kg.

In the case of `Cl.O=C(N[C@@H]1CC[C@@]2(O)[C@H]3Cc4ccc(O)c5c4[C@@]2(CCN3CC2CC2)[C@H]1O5)c1ccc2ccoc2c1`, the Ki at Mu-type opioid receptor [3] was 0.18 nM; in [4] it was 0.3 nM; in series [5] it was 12.3 nM. In addition, the results for the “Ratio Ki” value in series [6] and in series [7] were 1.7 and 68.1, respectively. For the same compound, at Mu-type opioid receptor [8], the EC50 was 0.59 nM. In addition, the Emax in [18] amounted to 21.1%. Besides, in the series with Mus musculus [27], the result was Active.

With `C=CCN1CC[C@]23c4c5ccc(O)c4O[C@H]2C(=O)CC[C@@]3(O)[C@H]1C5`, the inhibition result in the series on Mus musculus [12], with Mus musculus [13] and in the series with Mus musculus [14] was “Active” throughout.
